The test system of data set [1] is L1210. Put plainly: Antiproliferative activity against lymphoid leukemia L1210 cells after 48 hr exposure. Type of data set: functional. Conditions: Mus musculus, L1210, 48 h; read-out: ID50 (the source's name).
Data set [2] deals with L1210. Put plainly: Concentration that causes a mitotic index (fraction of cells in mitosis divided by total cells) of 0.5 for cultured lymphoid leukemia L1210 cells after exposure of 12 hr. Type of data set: functional, Mus musculus. The method in brief:
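Cultured lymphoid leukemia L1210 cells exposed to agent for 12 h. Mitotic index is the fraction of cells in mitosis over total cells. The value is the agent concentration giving a mitotic index of 0.5.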

Data set [3] deals with Mus musculus. In words: Increase in life span of mice with lymphocytic leukemia P388 10E6 tumor cell implant (intraperitoneally) at the highest nontoxic dose of 200 mg/kg tested. Type of data set: functional. Conditions: P388, ip, route intraperitoneal. The method in brief: (§1)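 Mice bore P388 lymphocytic leukemia. The value is the increase in life span at the highest nontoxic dose tested, with toxicity judged by weight change.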

Data set [4] relates to Mus musculus. In words: Increase in life span of mice with lymphocytic leukemia P388 10E6 tumor cell implant (intraperitoneally) at the highest nontoxic dose of 300 mg/kg tested. Type of data set: functional. Conditions: P388, ip, route intraperitoneal. The method in brief:
as §1

In data set [5] the test system is Mus musculus. In words: Increase in life span of mice with lymphocytic leukemia P388 10E6 tumor cell implant (intraperitoneally) at the highest nontoxic dose of 75 mg/kg tested. Type of data set: functional. Conditions: P388, ip, route intraperitoneal. The method in brief: as §1
The test system of data set [6] is Mus musculus. In words: Increase in life span of mice with lymphocytic leukemia P388 10E6 tumor cell implant (intraperitoneally) at the highest nontoxic dose of 100 mg/kg tested. The conditions noted are these: P388, ip, route intraperitoneal. Type of data set: functional. The method in brief: as §1
The test system of data set [7] is Mus musculus. In words: Compound tested for weight change in mice at a dose of 400 mg/kg; Toxic. Type of data set: toxicity, organism-based. Set-up: dose 400 mg/kg. The conditions noted are these: in vivo.
The test system of data set [8] is Mus musculus. Put plainly: Compound tested for weight change in mice at a dose of 200 mg/kg; Toxic. Further details: dose 200 mg/kg. The conditions noted are these: in vivo. Type of data set: toxicity, organism-based.
The subject of data set [9] is Mus musculus. In words: Increase in life span of mice with lymphocytic leukemia P388 10E6 tumor cell implant (intraperitoneally) at the highest nontoxic dose of 150 mg/kg tested. The conditions noted are these: P388, ip, route intraperitoneal. Type of data set: functional. The procedure, abridged: as §1

For `CCOC(=O)Nc1cc2c(c(N)n1)N=C(c1ccccc1)C(C)(C)S2`, the IC50 in data set [1] is more than 10000 nM.

For the compound `CCOC(=O)Nc1cc2c(c(N)n1)N=C(c1ccccc1)C(c1ccccc1)O2` (stereo not given), the MI0.5 in [2] worked out at 3 µM. For the same compound, in data set [1], the IC50 was found to be 880 nM. The compound further had an ILS at 200 mg/kg in [3] of 2%.

For the compound `CCOC(=O)Nc1cc2oc(=O)c(-c3ccccc3)nc2c(N)n1`, in [1], the IC50 was determined as 3000 nM. In [4], the ILS at 300 mg/kg came to 0%.

In turn, `CCOC(=O)Nc1cc2c(c(N)n1)N=C(c1cccc(OC)c1)CS2` yielded an MI0.5 in data set [2] of 2 µM. In [1], the IC50 worked out at 530 nM. In data set [5], this compound registered an ILS at 75 mg/kg of 3%.

`CCOC(=O)Nc1cc2c(c(N)n1)N=C(c1ccccc1)CO2`: in data set [2], the MI0.5 stood at 0.56 µM. Moreover, the IC50 in data set [1] was found to be 225 nM. This compound also had an ILS at 100 mg/kg in data set [6] of 44%. In data set [3], this compound had an ILS at 200 mg/kg of 80%. Further, the Toxicity result in data set [7] was “Toxic”.

On to `CCOC(=O)Nc1cc2c(c(N)n1)N=C(c1ccc(Cl)cc1)CO2`, for which, in data set [1], the IC50 is more than 3000 nM. In data set [4], this compound showed an ILS at 300 mg/kg of 0%.

For the compound `CCOC(=O)Nc1cc2c(c(N)n1)N=C(c1cc(OC)cc(OC)c1)C(C)O2` (stereo not given), in data set [2], the MI0.5 was 2.9 µM. Moreover, the IC50 in [1] turned out to be 1250 nM.

In data set [2], `CCOC(=O)Nc1cc2c(c(/N=C/N(C)C)n1)N=C(c1ccccc1)CO2` yielded an MI0.5 of 0.78 µM. In [1], the IC50 is 310 nM. This compound displayed an ILS at 100 mg/kg in [6] of 1%. Besides, the Toxicity entry in data set [8] is reported as “Toxic”.

The compound `CCOC(=O)Nc1cc2c(c(N)n1)N=C(c1ccc(OC)cc1)CS2` registered an MI0.5 in data set [2] of 4.9 µM. Moreover, in data set [1], the IC50 was 340 nM. The compound also displayed an ILS at 300 mg/kg in data set [4] of 3%.

Regarding `CCOC(=O)Nc1cc2c(c(N)n1)N=C(c1ccccc1)C(C)O2` (stereo not given), in data set [2], the MI0.5 was 0.49 µM. Moreover, the IC50 in data set [1] stood at 110 nM. This compound showed an increase in life span (ILS) at 100 mg/kg in data set [6] of 49%.

In turn, `CCOC(=O)Nc1cc2c(c(N)n1)N=C(c1ccccc1)CS2` gave an MI0.5 in data set [2] of more than 10 µM. The IC50 in data set [1] is 6100 nM. Moreover, in [4], the ILS at 300 mg/kg came out at 0%.

Consider `CCOC(=O)Nc1cc2c(c(N)n1)N=C(c1cccc(OC)c1)CO2`, for which the MI0.5 in [2] is 0.1 µM. Further, in data set [1], the IC50 worked out at 52 nM.

Turning to `CCOC(=O)Nc1cc2c(c(N)n1)N=C(c1cc(OC)c(OC)c(OC)c1)CO2`, the IC50 in [1] is more than 3000 nM. In [4], the ILS at 300 mg/kg came to 0%.

In data set [2], `CCOC(=O)Nc1cc2c(c(N)n1)N=C(c1ccccc1)C(C)S2` (stereo not given) returned an MI0.5 of 9.6 µM. In data set [1], the IC50 came out at 1600 nM. The increase in lifespan (ILS) at 150 mg/kg in [9] is 10%.

In the case of `CCOC(=O)Nc1cc2c(c(N)n1)N=C(c1ccc([N+](=O)[O-])cc1)CO2`, the IC50 in [1] was more than 3000 nM. In [4], this compound registered an ILS at 300 mg/kg of 0%.

With `CCOC(=O)Nc1cc2c(c(NC(=O)CBr)n1)N=C(c1ccccc1)CO2`, the MI0.5 in data set [2] stood at 11 µM. The IC50 in [1] was found to be 2200 nM.

For the compound `CCOC(=O)Nc1cc2c(c(N)n1)N=C(c1ccc3ccccc3c1)CS2`, the MI0.5 in data set [2] stood at 3 µM. In addition, the IC50 in data set [1] is 580 nM. The compound further returned an ILS at 300 mg/kg in data set [4] of 5%.

For orientation: ILS means how much longer treated animals lived than controls. Read a low ILS as a small benefit in survival.
